Activity calls are given as the source filed them. No cut-off for these calls is given here.
Legend:
U-937 [1] = assay: Induction of human U937 cell differentiation into granulocytes assessed as expression of CD11c marker on cell membrane at 5 uM after 30 to 40 hrs by PI staining based FACS analysis; format: functional
Method in brief: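 After 5 µM treatment, U937 cells were stained with PE-conjugated anti-CD11c; controls got PE mouse IgG1, 30 min at 4 °C in the dark. Cells were washed and taken up in PBS with propidium iodide (0.25 µg/mL), then read by FACS. Result is percent CD11c-positive/PI-negative cells, mean of independent quadruplicates.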

[2] = target: Histone deacetylase 1 (Homo sapiens) (UniProt Q13547); assay: Inhibition of human recombinant GST-tagged HDAC1 expressed in Sf9 cells using Fluor de Lys as substrate at 5 uM after 0.5 hrs by fluorimetry
Method in brief: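 GST-HDAC1 was expressed in Sf9 cells via baculovirus and purified on glutathione beads. Enzyme was incubated with Fluor de Lys acetyl-lysine substrate ±5 µM compound for 0.5 h at 37 °C, followed by developer for 30 min. Fluorescence was read at ex 360/em 460 nm and reported as percent of control activity.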

[3] = target: Histone deacetylase (Homo sapiens) (UniProt Q13547+O15379+Q9UBN7+Q92769+Q9UQL6+Q8WUI4+Q9BY41+Q96DB2+P56524+Q9UKV0+Q969S8); assay: Inhibition of HDAC1 in human U937 cells assessed a increase in histone H3 acetylation in human U937 cells at 5 uM after 24 hrs by Western blot analysis; format: cell-based; settings: U-937
Method in brief: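 U937 cells were treated 24 h at 5 µM, then lysed in Triton extraction buffer. Histones were acid-extracted with 0.2 M HCl overnight at 4 °C and protein was quantified by Bradford. 10 µg of histone extract was run on 15% polyacrylamide gels and immunoblotted with pan-acetyl-histone H3 antibody.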

U-937 [4] = assay: Induction of apoptosis in human U937 cells assessed as caspase 3 activation at 5 uM after 30 hrs by FACS analysis; format: functional
Method in brief: (§1)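 Caspase 3 activity was read in living U937 cells after 5 µM exposure. About 1×10^6 cells were washed twice in cold PBS and loaded 1 h on ice with cell-permeable fluorescent substrate FAM-DEVD-FMK. After washing, cells were analysed by FACS. Runs were in duplicate; values are mean ± SD.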

U-937 [5] = assay: Cell cycle arrest in human U937 cells assessed as accumulation at G1 phase at 5 uM after 30 hrs by propidium iodide staining based flow cytometry; format: functional
Method in brief: (§2)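 U937 cells in RPMI with 10% FBS and antibiotics, kept at 200,000 cells/mL, exposed to compound at 5 µM (in DMSO). DNA content was read by flow cytometry and phases modelled with ModFit. Values are means of independent duplicates.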

[6] = target: CREB-binding protein/Histone acetyltransferase p300 (Homo sapiens) (UniProt Q09472+Q92793); assay: Inhibition of recombinant human p300/CBP using [3H]-acetyl CoA at 50 uM after 2 hrs by scintillation counting relative to control; format: protein assay
Method in brief: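 CBP fragment (aa 1098–1877) expressed in E. coli BL21 and affinity-purified (1 µg) was incubated in HAT buffer with histone H4 peptide (aa 2–24, 10 µg) and 20 µM acetyl CoA carrying 0.5 µCi/mL [³H]-acetyl CoA, compound at 50 µM, for 2 h at 37 °C. Samples were spotted on P81 paper in triplicate, washed in TCA and acetone, and counted. Output is percent of untreated control.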

[7] = target: T1, NAD-dependent protein deacetylase sirtuin-1 (Homo sapiens) (UniProt Q96EB6); assay: Inhibition of recombinant human SIRT1 lysine deacetylase activity at 50 uM after 60 mins by fluorimetry relative to control
T1 sequence (whole entry): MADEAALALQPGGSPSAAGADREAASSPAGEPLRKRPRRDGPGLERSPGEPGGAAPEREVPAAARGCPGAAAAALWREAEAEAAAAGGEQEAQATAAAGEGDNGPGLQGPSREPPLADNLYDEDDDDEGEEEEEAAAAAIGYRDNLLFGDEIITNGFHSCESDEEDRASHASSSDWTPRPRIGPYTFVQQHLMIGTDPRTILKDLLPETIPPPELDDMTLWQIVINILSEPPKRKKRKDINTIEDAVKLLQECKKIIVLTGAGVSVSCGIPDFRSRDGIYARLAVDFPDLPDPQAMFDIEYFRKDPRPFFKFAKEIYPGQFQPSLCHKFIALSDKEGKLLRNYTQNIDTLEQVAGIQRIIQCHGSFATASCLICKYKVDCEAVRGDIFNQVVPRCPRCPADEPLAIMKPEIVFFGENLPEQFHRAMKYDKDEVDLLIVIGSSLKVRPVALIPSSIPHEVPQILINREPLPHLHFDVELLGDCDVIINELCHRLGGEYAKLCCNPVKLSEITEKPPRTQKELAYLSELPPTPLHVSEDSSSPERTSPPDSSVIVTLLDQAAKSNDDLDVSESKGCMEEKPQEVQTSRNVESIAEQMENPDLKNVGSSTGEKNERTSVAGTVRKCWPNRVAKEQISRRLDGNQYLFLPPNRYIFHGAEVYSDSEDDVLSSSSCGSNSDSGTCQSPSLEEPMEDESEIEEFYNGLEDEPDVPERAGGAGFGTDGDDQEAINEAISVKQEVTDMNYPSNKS
Method in brief: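 Human SIRT1 expressed in E. coli BL21 and affinity-purified (1 µg) was reacted with acetylated p53 peptide (aa 379–382), 1 mM DTT and 200 µM NAD⁺, with compound at 50 µM, 60 min at 37 °C. Fluorescence was read at ex 360/em 450 nm. Results are mean and SD of four independent experiments as percent of untreated control.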

U-937 [8] = assay: Induction of apoptosis in human U937 cells assessed as caspase 3 activation at 5 uM after 40 hrs by FACS analysis; format: functional, cell-based; method in brief: as §1
U-937 [9] = assay: Cell cycle arrest in human U937 cells assessed as accumulation at G2/M phase at 5 uM after 48 hrs by propidium iodide staining based flow cytometry; format: functional; method in brief: as §2
U-937 [10] = assay: Cell cycle arrest in human U937 cells assessed as accumulation at G2/M phase at 5 uM after 30 hrs by propidium iodide staining based flow cytometry; format: functional; method in brief: as §2
U-937 [11] = assay: Cell cycle arrest in human U937 cells assessed as accumulation at G1 phase at 5 uM after 48 hrs by propidium iodide staining based flow cytometry; format: functional; method in brief: as §2
U-937 [12] = assay: Cell cycle arrest in human U937 cells assessed as accumulation at S phase at 5 uM after 48 hrs by propidium iodide staining based flow cytometry; format: functional; method in brief: as §2
[13] = Inhibition of HDAC in cell-free system
U-937 [14] = assay: Cell cycle arrest in human U937 cells assessed as accumulation at G1 phase at 5 uM by propidium iodide staining based flow cytometry; format: functional; settings: TDE = time-dependent effect; method in brief: as §2
[15] = Inhibition of DNMT in cell-free system

Chain of CREB-binding protein/Histone acetyltransferase p300 (Homo sapiens) (Q09472 whole entry, looked up, the tested form may be a part): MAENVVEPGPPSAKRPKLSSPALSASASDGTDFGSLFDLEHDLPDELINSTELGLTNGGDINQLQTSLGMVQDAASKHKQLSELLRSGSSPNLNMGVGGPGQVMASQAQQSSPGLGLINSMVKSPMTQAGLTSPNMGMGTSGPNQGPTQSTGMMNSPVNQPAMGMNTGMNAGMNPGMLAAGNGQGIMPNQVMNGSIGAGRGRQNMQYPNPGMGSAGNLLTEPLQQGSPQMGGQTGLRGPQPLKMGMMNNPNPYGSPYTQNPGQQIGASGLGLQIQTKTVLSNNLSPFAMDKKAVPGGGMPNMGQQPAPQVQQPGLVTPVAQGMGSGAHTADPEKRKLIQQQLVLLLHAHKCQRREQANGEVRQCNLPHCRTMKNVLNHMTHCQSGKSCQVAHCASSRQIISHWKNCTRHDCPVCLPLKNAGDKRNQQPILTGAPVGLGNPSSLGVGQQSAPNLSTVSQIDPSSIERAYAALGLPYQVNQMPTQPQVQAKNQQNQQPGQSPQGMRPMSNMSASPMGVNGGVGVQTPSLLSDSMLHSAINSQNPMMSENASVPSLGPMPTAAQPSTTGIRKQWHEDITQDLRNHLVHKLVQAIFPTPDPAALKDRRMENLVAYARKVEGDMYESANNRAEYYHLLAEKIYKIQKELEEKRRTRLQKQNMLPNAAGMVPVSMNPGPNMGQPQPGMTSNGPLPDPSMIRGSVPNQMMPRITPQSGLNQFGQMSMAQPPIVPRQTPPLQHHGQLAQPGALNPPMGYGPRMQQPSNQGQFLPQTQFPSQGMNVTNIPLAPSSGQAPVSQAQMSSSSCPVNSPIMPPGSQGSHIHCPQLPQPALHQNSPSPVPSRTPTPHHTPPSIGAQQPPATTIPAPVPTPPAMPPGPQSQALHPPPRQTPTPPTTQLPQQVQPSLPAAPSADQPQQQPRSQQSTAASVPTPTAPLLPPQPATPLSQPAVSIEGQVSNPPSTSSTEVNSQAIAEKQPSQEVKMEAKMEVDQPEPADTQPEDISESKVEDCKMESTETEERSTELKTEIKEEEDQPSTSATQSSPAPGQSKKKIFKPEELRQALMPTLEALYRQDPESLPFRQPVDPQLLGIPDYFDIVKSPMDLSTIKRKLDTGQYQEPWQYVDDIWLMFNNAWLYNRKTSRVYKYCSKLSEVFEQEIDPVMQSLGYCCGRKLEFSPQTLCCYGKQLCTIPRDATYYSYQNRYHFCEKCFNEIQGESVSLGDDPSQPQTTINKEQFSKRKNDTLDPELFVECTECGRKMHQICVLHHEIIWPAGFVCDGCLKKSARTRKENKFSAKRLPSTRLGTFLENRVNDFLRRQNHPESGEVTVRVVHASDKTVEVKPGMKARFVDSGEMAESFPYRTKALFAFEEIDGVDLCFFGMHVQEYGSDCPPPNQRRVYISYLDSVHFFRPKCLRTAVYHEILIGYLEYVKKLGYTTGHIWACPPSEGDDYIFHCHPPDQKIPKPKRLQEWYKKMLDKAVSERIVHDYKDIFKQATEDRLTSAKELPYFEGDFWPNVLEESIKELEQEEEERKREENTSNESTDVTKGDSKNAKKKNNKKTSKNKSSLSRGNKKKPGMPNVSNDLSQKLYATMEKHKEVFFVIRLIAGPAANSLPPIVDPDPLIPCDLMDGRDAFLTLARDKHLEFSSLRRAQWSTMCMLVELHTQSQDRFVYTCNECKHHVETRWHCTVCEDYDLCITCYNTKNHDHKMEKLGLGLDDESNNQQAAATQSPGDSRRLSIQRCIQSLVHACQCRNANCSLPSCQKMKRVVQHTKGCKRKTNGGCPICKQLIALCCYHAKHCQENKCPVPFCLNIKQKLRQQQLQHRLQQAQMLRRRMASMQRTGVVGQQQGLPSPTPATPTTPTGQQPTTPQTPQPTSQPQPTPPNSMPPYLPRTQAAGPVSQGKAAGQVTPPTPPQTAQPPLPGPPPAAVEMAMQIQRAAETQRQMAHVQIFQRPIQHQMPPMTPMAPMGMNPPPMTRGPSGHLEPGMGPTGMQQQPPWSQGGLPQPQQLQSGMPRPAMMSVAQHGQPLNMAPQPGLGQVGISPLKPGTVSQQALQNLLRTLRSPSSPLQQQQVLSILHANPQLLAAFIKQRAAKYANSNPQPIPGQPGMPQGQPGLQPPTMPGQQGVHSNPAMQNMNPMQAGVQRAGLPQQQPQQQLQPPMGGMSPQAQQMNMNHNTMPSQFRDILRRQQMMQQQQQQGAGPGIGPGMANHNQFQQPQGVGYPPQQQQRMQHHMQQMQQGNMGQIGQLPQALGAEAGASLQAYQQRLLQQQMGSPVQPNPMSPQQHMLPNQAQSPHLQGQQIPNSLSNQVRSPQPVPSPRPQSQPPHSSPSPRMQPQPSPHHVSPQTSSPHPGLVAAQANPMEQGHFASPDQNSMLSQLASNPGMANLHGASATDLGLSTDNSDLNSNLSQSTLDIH
Chain of CREB-binding protein/Histone acetyltransferase p300 (Homo sapiens) (Q92793 whole entry, looked up, the tested form may be a part): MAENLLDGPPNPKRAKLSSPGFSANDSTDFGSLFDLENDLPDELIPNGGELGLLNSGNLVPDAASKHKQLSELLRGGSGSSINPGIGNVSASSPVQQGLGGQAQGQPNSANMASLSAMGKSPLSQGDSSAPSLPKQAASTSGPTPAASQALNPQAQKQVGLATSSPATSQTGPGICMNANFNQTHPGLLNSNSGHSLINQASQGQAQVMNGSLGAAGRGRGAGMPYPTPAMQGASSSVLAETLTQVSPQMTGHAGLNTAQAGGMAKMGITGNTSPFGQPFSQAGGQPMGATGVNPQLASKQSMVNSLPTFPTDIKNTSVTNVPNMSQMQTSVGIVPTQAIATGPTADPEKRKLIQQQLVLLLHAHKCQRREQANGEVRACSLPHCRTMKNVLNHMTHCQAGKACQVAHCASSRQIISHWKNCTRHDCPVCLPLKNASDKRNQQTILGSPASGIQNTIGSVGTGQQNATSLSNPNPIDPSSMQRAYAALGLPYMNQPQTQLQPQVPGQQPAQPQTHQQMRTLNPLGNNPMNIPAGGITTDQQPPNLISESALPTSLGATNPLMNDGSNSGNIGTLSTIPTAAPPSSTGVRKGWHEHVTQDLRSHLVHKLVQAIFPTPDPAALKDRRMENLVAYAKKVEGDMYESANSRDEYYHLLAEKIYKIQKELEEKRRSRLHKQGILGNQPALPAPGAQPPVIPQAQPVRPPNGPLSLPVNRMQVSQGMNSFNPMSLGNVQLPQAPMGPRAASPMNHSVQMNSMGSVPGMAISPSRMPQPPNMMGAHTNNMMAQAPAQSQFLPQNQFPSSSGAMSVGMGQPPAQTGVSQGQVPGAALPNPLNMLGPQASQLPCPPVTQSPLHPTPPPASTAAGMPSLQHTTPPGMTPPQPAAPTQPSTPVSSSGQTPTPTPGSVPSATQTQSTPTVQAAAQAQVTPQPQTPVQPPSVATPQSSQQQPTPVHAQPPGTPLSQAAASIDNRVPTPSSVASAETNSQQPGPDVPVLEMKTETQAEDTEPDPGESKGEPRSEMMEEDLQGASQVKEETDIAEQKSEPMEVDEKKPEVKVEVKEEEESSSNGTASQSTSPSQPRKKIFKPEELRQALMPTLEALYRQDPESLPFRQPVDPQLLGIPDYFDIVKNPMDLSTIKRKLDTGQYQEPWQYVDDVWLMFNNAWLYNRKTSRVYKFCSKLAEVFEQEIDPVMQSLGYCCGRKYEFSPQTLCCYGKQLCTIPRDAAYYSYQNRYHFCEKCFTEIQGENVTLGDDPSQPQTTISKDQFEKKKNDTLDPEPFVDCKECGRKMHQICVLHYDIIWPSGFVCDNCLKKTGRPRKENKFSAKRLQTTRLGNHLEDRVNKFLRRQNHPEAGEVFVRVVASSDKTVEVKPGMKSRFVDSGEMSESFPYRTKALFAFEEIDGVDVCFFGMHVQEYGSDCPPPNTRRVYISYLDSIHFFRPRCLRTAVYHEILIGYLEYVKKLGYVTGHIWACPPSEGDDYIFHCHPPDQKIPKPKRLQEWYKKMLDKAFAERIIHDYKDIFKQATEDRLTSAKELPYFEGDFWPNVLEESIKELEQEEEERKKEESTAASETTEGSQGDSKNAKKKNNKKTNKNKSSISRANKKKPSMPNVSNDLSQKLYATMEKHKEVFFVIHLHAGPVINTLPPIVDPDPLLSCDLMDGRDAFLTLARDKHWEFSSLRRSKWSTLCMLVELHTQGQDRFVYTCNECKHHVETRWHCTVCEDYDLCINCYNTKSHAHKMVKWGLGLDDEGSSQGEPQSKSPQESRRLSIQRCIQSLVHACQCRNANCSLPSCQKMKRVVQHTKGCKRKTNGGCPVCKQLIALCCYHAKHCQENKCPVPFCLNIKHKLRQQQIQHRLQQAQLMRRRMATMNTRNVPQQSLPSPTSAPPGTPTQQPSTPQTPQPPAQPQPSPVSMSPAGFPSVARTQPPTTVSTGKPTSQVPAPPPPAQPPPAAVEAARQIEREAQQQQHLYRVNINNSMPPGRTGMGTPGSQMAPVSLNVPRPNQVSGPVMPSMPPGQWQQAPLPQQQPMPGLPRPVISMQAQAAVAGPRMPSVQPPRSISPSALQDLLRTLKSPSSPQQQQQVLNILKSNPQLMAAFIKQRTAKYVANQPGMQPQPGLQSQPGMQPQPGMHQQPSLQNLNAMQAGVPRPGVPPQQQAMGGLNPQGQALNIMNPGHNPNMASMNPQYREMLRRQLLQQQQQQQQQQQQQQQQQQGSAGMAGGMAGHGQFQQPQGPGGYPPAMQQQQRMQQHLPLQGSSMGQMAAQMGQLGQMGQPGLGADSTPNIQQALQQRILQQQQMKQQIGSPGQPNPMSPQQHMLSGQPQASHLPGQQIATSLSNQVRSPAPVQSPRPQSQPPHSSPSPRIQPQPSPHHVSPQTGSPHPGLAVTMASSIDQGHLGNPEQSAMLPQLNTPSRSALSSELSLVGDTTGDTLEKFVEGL

| inhibition [2] | Activity [3] | inhibition [6] | inhibition [7] | SMILES | Activity (U-937 [5]) | further results |
| --- | --- | --- | --- | --- | --- | --- |
| inactive |  |  |  | CSCCNC(=O)/C(Cc1ccc(O)c(Br)c1)=N/O |  | Activity (U-937 [1]): Active |
| Active | Active | inactive | Active | O=C(NCCSSCCNC(=O)/C(Cc1ccc(O)cc1)=N/O)/C(Cc1ccc(O)cc1)=N/O | 80% | caspase 3 activation (U-937 [4]): 30% |
| inactive |  |  |  | O=C(NCCCSSCCCNC(=O)/C(Cc1ccc(O)c(Br)c1)=N/O)/C(Cc1ccc(O)c(Br)c1)=N/O |  |  |
| Active | Active | inactive | Active | O=C(NCCSSCCNC(=O)/C(Cc1ccc(O)c(F)c1)=N/O)/C(Cc1ccc(O)c(F)c1)=N/O | 80% | caspase 3 activation (U-937 [4]): 30% |
|  |  | Active |  | C=CC/C=C\C/C=C\CCCCCCCc1cccc(O)c1C(=O)O |  |  |
| Active | Active | inactive | Active | O=C(NCCSSCCNC(=O)/C(Cc1ccccc1)=N/O)/C(Cc1ccccc1)=N/O | 80% | caspase 3 activation (U-937 [4]): 30% |
| inactive |  |  |  | O=C(NCCCCCCSSCCCCCCNC(=O)/C(Cc1ccc(O)c(Br)c1)=N/O)/C(Cc1ccc(O)c(Br)c1)=N/O |  |  |
| inactive |  | inactive | Active | O=C(CCc1ccc(O)c(Br)c1)NCCSSCCNC(=O)CCc1ccc(O)c(Br)c1 | 80% | Activity (U-937 [8]): inactive |
| inactive |  |  |  | O=C(NCCO)/C(Cc1ccc(O)c(Br)c1)=N/O |  |  |
|  |  |  | Active | Cc1ccc(C(=O)Nc2ccc(S(=O)(=O)O)c3cc(S(=O)(=O)O)cc(S(=O)(=O)O)c23)cc1NC(=O)c1cccc(NC(=O)Nc2cccc(C(=O)Nc3cc(C(=O)Nc4ccc(S(=O)(=O)O)c5cc(S(=O)(=O)O)cc(S(=O)(=O)O)c45)ccc3C)c2)c1 |  |  |
| inactive |  |  |  | O=C(NCCCCCSSCCCCCNC(=O)/C(Cc1ccc(O)c(Br)c1)=N/O)/C(Cc1ccc(O)c(Br)c1)=N/O |  |  |
| Active | Active | inactive | Active | O=C(NCCSSCCNC(=O)/C(Cc1ccc(O)c(I)c1)=N/O)/C(Cc1ccc(O)c(I)c1)=N/O | 80% | caspase 3 activation (U-937 [4]): 30% |
| inactive |  |  |  | O=C(NCCCCSSCCCCNC(=O)/C(Cc1ccc(O)c(Br)c1)=N/O)/C(Cc1ccc(O)c(Br)c1)=N/O |  |  |
| inactive |  |  |  | O=C(NCCCCCCNC(=O)/C(Cc1ccc(O)c(Br)c1)=N/O)/C(Cc1ccc(O)c(Br)c1)=N/O |  |  |
| inactive |  |  |  | O=C1C=CC2(C=C1Br)CC(C(=O)NCCSSCCNC(=O)C1=NOC3(C=CC(=O)C(Br)=C3)C1)=NO2 (stereo not given) |  | Activity (U-937 [9]): inactive; Activity (U-937 [10]): Active; Activity (U-937 [11]): inactive; Activity (U-937 [4]): Active; Activity (U-937 [12]): inactive |
|  |  |  |  | O=C(CCCCCCC(=O)Nc1ccccc1)NO | Active |  |
| inactive |  |  |  | COCCNC(=O)/C(Cc1ccc(O)c(Br)c1)=N/O |  |  |
| Active | Active | inactive | Active | O=C(NCCSSCCNC(=O)/C(Cc1ccc(O)c(Cl)c1)=N/O)/C(Cc1ccc(O)c(Cl)c1)=N/O | 80% | caspase 3 activation (U-937 [4]): 30% |
| Active | Active | inactive | Active | O=C(NCCSSCCNC(=O)/C(Cc1cccc(O)c1)=N/O)/C(Cc1cccc(O)c1)=N/O | 80% | caspase 3 activation (U-937 [4]): 30% |
|  |  |  |  | Nc1ccccc1NC(=O)c1ccc(CNC(=O)OCc2cccnc2)cc1 | Active |  |
| Active |  | inactive | Active | O=C(NCCSSCCNC(=O)/C(Cc1ccc(O)c(Br)c1)=N/O)/C(Cc1ccc(O)c(Br)c1)=N/O [PSAMMAPLIN A] | 60% | IC50 [13]: 0.0042 µM; Activity (U-937 [14]): tde; IC50 [15]: 0.0186 µM; Activity (U-937 [4]): Active; Activity (U-937 [1]): Active |
| inactive | Active | inactive | Active | O=C(NCCSSCCNC(=O)/C(Cc1cc(Br)c(O)c(Br)c1)=N/O)/C(Cc1cc(Br)c(O)c(Br)c1)=N/O | 80% | Activity (U-937 [8]): inactive |

Source: ChEMBL document CHEMBL1817548, “Epigenetic profiling of the antitumor natural product psammaplin A and its analogues” (Bioorg Med Chem, 2011)
